ChEMBL document CHEMBL4689842, “EUbOPEN Chemogenomics Library wave 1” (2021)
“And” between values parts separate entries of the source, which are not always exact repeats. Equal entries are not always repeated.

Assays:
Type in all cases: toxicity, cell-based
[1] = test system: Fibroblast; assay: Incucyte cell viability with human fibroblast; conditions: 10 µM, compound concentration 10 uM; further: filed as whole numbers so only -1 and 0 and 1 occur
[2] = test system: HEK-293T; assay: Multiplex assay against HEK293T; conditions: human;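 on Population Tubulin-Different-Phenotype (%): share of the cells with healthy nuclei that show this phenotype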
In short: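 Compound was added to live cells that had been stained at seeding with Hoechst33342, BioTracker Green Microtubule Cytoskeleton Dye, MitoTracker Red and Annexin V Alexa Fluor 680, and imaging followed on a CQ1 microscope at 37°C and 5% CO2. CellPathfinder machine-learning gating divided cells into Hoechst high-intensity objects or normal cells, normal cells into healthy, pyknosed or fragmented nuclei, and pyknosed cells into mitotic or apoptotic. Tubulin, mitochondrial-mass and membrane-permeability phenotypes are per cents of healthy-nucleus cells.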

[3] = test system: HEK-293T; assay: Incucyte cell viability with HEK293T; conditions: human, 10 µM, compound concentration 10 uM; further: filed as whole numbers so only -1 and 0 and 1 occur
[4] = 6 h, replicate number 1, timepoint 6 hours
[5] = 12 h, replicate number 1, timepoint 12 hours
[6] = 18 h, replicate number 1, timepoint 18 hours
[7] = 24 h, replicate number 1, timepoint 24 hours
[8] = 12 h, 1 µM, compound concentration 1 uM, replicate 1
[9] = 12 h, 1 µM, compound concentration 1 uM, replicate 2
[10] = 12 h, 10 µM, compound concentration 10 uM, replicate 1
[11] = 12 h, 10 µM, compound concentration 10 uM, replicate 2
[12] = 24 h, 1 µM, compound concentration 1 uM, replicate 1
[13] = 24 h, 1 µM, compound concentration 1 uM, replicate 2
[14] = 24 h, 10 µM, compound concentration 10 uM, replicate 1
[15] = 24 h, 10 µM, compound concentration 10 uM, replicate 2
[16] = 48 h, 10 µM, compound concentration 10 uM, replicate 1
[17] = 48 h, 10 µM, compound concentration 10 uM, replicate 2

## c1ccc(-c2oc3ncnc(NC[C@@H]4CCCO4)c3c2-c2ccccc2)cc1
[1]; 0 h, replicate number 2, timepoint 0 hours
  Growth Rate: 1
[1]; [4]
  Growth Rate: 0
[1]; [5]
  Growth Rate: 0
[1]; [6]
  Growth Rate: 0
[1]; [7]
  Growth Rate: 0
[2]; [8]
  Population Apoptotic (%): 20%
  Population Fragmented Nuclei (%): 13% and 15%
  Population Healthy Nuclei (%): 57% and 66%
  Population Hoechst High Intensity Objects (%): 11% and 13%
  Population Mitotic Cells (%): 79%
  Population Normal (%): 88% and 86%
  Population Pyknosed Nuclei (%): 28% and 17%
  Total Cell Count: 692 and 563
[2]; [9]
  Population Healthy Nuclei (%): 74% and 83%
  Population Hoechst High Intensity Objects (%): 2% and 1%
  Population Mitotic Cells (%): 86% and 97%
  Population Normal (%): 97% and 98%
  Total Cell Count: 938 and 1825
[2]; [10]
  Population Apoptotic (%): 72%
  Population Fragmented Nuclei (%): 14%
  Population Healthy Nuclei (%): 25%
  Population Hoechst High Intensity Objects (%): 17%
  Population Membrane Permeable-Phenotype (%): 3%
  Population Mitochondria Different-Phenotype (%): 98%
  Population Mitotic Cells (%): 27%
  Population Normal (%): 82%
  Population Pyknosed Nuclei (%): 59%
  Population Tubulin-Different-Phenotype (%): 98%
  Total Cell Count: 263
[2]; [11]
  Population Apoptotic (%): 43%
  Population Fragmented Nuclei (%): 4%
  Population Healthy Nuclei (%): 31%
  Population Hoechst High Intensity Objects (%): 7%
  Population Membrane Permeable-Phenotype (%): 17%
  Population Mitochondria Different-Phenotype (%): 71%
  Population Mitotic Cells (%): 56%
  Population Normal (%): 92%
  Population Pyknosed Nuclei (%): 63%
  Population Tubulin-Different-Phenotype (%): 90%
  Total Cell Count: 218
[2]; [12]
  Population Apoptotic (%): 28% and 21%
  Population Fragmented Nuclei (%): 11% and 14%
  Population Healthy Nuclei (%): 65% and 77%
  Population Hoechst High Intensity Objects (%): 10% and 5%
  Population Mitotic Cells (%): 71% and 78%
  Population Normal (%): 89% and 94%
  Total Cell Count: 699 and 659
[2]; [13]
  Population Apoptotic (%): 8% and 3%
  Population Healthy Nuclei (%): 74%
  Population Hoechst High Intensity Objects (%): 2% and 3%
  Population Mitotic Cells (%): 91% and 96%
  Population Normal (%): 97% and 96%
  Total Cell Count: 1013 and 3002
[2]; [14]
  Population Apoptotic (%): 69%
  Population Fragmented Nuclei (%): 20%
  Population Healthy Nuclei (%): 19%
  Population Hoechst High Intensity Objects (%): 23%
  Population Membrane Permeable-Phenotype (%): 0%
  Population Mitochondria Different-Phenotype (%): 94%
  Population Mitotic Cells (%): 30%
  Population Normal (%): 76%
  Population Pyknosed Nuclei (%): 60%
  Population Tubulin-Different-Phenotype (%): 94%
  Total Cell Count: 260
[2]; [15]
  Population Apoptotic (%): 43%
  Population Fragmented Nuclei (%): 2%
  Population Healthy Nuclei (%): 31%
  Population Hoechst High Intensity Objects (%): 4%
  Population Membrane Permeable-Phenotype (%): 16%
  Population Mitochondria Different-Phenotype (%): 75%
  Population Mitotic Cells (%): 56%
  Population Normal (%): 95%
  Population Pyknosed Nuclei (%): 66%
  Population Tubulin-Different-Phenotype (%): 90%
  Total Cell Count: 222
[2]; [16]
  Population Apoptotic (%): 70%
  Population Fragmented Nuclei (%): 26%
  Population Healthy Nuclei (%): 16%
  Population Hoechst High Intensity Objects (%): 23%
  Population Membrane Permeable-Phenotype (%): 3%
  Population Mitochondria Different-Phenotype (%): 96%
  Population Mitotic Cells (%): 29%
  Population Normal (%): 76%
  Population Pyknosed Nuclei (%): 57%
  Population Tubulin-Different-Phenotype (%): 93%
  Total Cell Count: 268
[2]; [17]
  Population Apoptotic (%): 48%
  Population Fragmented Nuclei (%): 4%
  Population Healthy Nuclei (%): 64%
  Population Hoechst High Intensity Objects (%): 5%
  Population Membrane Permeable-Phenotype (%): 19%
  Population Mitochondria Different-Phenotype (%): 66%
  Population Mitotic Cells (%): 51%
  Population Normal (%): 94%
  Population Pyknosed Nuclei (%): 31%
  Population Tubulin-Different-Phenotype (%): 90%
  Total Cell Count: 272
[3]; [4]
  Growth Rate: 0
[3]; [5]
  Growth Rate: 0
[3]; [6]
  Growth Rate: 0
[3]; [7]
  Growth Rate: 0
